Measured values pooled from the literature.
Compare with care: the assays were run in different laboratories.
P2RX7: P2X purinoceptor 7 (P2RX7, Homo sapiens, UniProt Q99572)
JAK3: Tyrosine-protein kinase JAK3 (JAK3, Homo sapiens, UniProt P52333)
KCNA5: Potassium voltage-gated channel subfamily A member 5 (KCNA5, Homo sapiens, UniProt P22460)
gag-pol integrase: Gag-Pol polyprotein, integrase (gag-pol, Human immunodeficiency virus 1, UniProt P12497)
MET: Hepatocyte growth factor receptor (MET, Homo sapiens, UniProt P08581)
TGFBR1: TGF-beta receptor type-1 (TGFBR1, Homo sapiens, UniProt P36897)
crk3: crk3 (Leishmania mexicana, UniProt O15851)
IDE: Insulin-degrading enzyme (IDE, Homo sapiens, UniProt P14735)

The IC50 of `CCCCCCCCCCC[C@@H](C[C@@H]1OC(=O)[C@H]1CCCCCC)OC(=O)[C@H](CC(C)C)NC=O` is reported as 168 nM (Lysosomal acid lipase/cholesteryl ester hydrolase (LIPA, Homo sapiens, UniProt P38571); enzyme activity, inhibitor).
`CC/C=C\C/C=C\C/C=C\C/C=C\C/C=C\CCCC(=O)O` has an IC50 of 88500 nM (DNA polymerase beta (Rattus norvegicus, UniProt P06766); enzyme activity, inhibitor).
For `Sc1nnc(-c2cc(-c3ccccc3)nc3ccccc23)o1`, the IC50 was 7270 nM (P2RX7; calcium signal, antagonist).
`CC(C)(C)n1nc(-c2cnc3cc(OC4CC4)ccc3c2)c(C(N)=O)c1N` gave an IC50 of greater than 10000 nM (JAK3; cell-free assay).
With `Cc1ccc(-n2nc(C(C)(C)C)cc2NC(=O)Nc2ccc(OCCN3CCOCC3)c3ccccc23)cc1` the IC50 was 1100 nM (KCNA5; ion current, inhibitor).
For `Cc1[nH]c(/C=C2\C(=O)Nc3ccc(S(=O)(=O)N(C)c4cccc(Cl)c4)cc32)c(C)c1C(=O)N1CCN(C)CC1`, the IC50 was 5 nM (Hepatocyte growth factor receptor, non-phosphorylated (MET, Homo sapiens, UniProt P08581); enzyme activity, inhibitor, TR-FRET).
For `CC(C)(C)OC(=O)N1CCC(C(=O)N[C@@H](Cc2ccc3ccccc3c2)C(=O)O)(c2ccccc2)CC1`, the IC50 was 90300 nM (gag-pol integrase; enzyme activity, inhibitor, TR-FRET).
The IC50 of `COc1ccc(-c2n[nH]c(=S)o2)cc1` is reported as 8290 nM (P2RX7; calcium signal, antagonist).
The IC50 of `CCOC(=O)c1cnc2[nH]ccc2c1N[C@@H]1CCCN(C(=O)CC#N)C1` is reported as 3.6 nM (JAK3; enzyme activity, inhibitor).
The IC50 of `CC(C)C[C@H](NC(=O)[C@H](Cc1ccccc1)NC(=O)[C@H](Cc1ccc(O)cc1)NC(=O)CNC(=O)[C@H](CCCNC(=N)N)NC(=O)[C@H](CO)NC(=O)[C@H](CCC(N)=O)NC(=O)[C@H](CO)NC(=O)[C@H](C)NC(=O)[C@H](Cc1ccccc1)NC(=O)[C@@H]1CCCN1C(=O)[C@H](CO)NC(=O)[C@H](CCC(N)=O)NC(=O)[C@H](Cc1ccccc1)NC(=O)[C@H](CCC(=O)O)NC(=O)[C@H](CCC(=O)O)NC(=O)[C@H](CC(=O)O)NC(=O)[C@@H](NC(=O)[C@H](CCCNC(=N)N)NC(=O)[C@@H](N)Cc1ccccc1)C(C)C)C(=O)N[C@@H](Cc1ccccc1)C(=O)N[C@@H](CCCNC(=N)N)C(=O)N1CCC[C@H]1C(=O)N[C@@H](CCCNC(=N)N)C(=O)N[C@@H](CC(N)=O)C(N)=O` is reported as 0.22 nM (Neuromedin-U receptor 2 (NMUR2, Homo sapiens, UniProt Q9GZQ4); ligand displacement, radioligand; cell membranes).
`O=C(Nc1ccn(Cc2ccc(O)cc2C(F)(F)F)n1)c1c(F)cccc1F` gave an IC50 of greater than 10000 nM (P2RX7; ion current).
The IC50 of `Cc1cc(Oc2ccc(NC(=O)c3sc(-c4ccccc4)nc3C)cc2F)c2nncn2n1` is reported as 630 nM (MET; enzyme activity, inhibitor, mobility shift).
`O=C(O)[C@H](Cc1ccc2ccccc2c1)NC(=O)C1(c2ccc(F)cc2)CCN(S(=O)(=O)c2ccccc2)CC1` has an IC50 of 150000 nM (gag-pol integrase; enzyme activity, inhibitor, TR-FRET).
The IC50 of `CN1CCN(c2ccc(Nc3ncc4cc(C#N)c(=O)n(C5CCCC5)c4n3)cc2)CC1` is reported as 1840 nM (TGFBR1; enzyme activity, inhibitor).
For `CCOCc1nc(O)c(-c2nnc(Cc3ccc(Cl)cn3)o2)c(O)c1-c1c(OC)cccc1OC`, the IC50 was greater than 30000 nM (Alpha-1B adrenergic receptor (ADRA1B, Homo sapiens, UniProt P35368); ligand displacement, radioligand).
The IC50 of `Cc1ccc(S(=O)(=O)Oc2ccccc2NC(=O)c2ccc3ncccc3c2)cc1` is reported as 1490 nM (P2RX7; calcium signal, antagonist).
The IC50 of `CC(C)C[C@H](CC(=O)NO)C(=O)N[C@@H](Cc1ccccc1)C(=O)NCCN1CCOCC1` is reported as 3 nM (Interstitial collagenase (MMP1, Homo sapiens, UniProt P03956); enzyme activity, inhibitor, absorbance).
`CCCc1ccc(S(=O)(=O)Oc2ccccc2NC(=O)c2ccc3ncccc3c2)cc1` gave an IC50 of 2170 nM (P2RX7; calcium signal, antagonist).
`C[C@H]1C[C@@H](N2C(=N)N[C@](C)(c3cccc(Nc4ccc(C5CC5)nc4)c3Cl)CC2=O)CCO1` has an IC50 of 4620 nM (KCNA5; ion current, inhibitor, patch clamp).
The IC50 of `COC(=O)c1ccc(NC(=O)NC2=CC(=O)CC(C)(C)C2)cc1` is reported as 3300 nM (crk3; enzyme activity, inhibitor, radiometric).
`COC(=O)[C@H](Cc1c[nH]cn1)NC(=O)CN(Cc1ccccc1)c1c(O)c(=O)c1=O` gave an IC50 of 12500 nM (IDE; enzyme activity, inhibitor, fluorescence).
`Nc1ncnc2c1c(COc1cccc(Cl)c1)nn2C1CCOCC1` has an IC50 of 820 nM (TGFBR1; cell-free assay, TR-FRET).
`Oc1c2ccccc2c2c3c(cccc13)N=N2` has an IC50 of 344 nM (JAK3; enzyme activity, inhibitor).
With `Cc1cnc(-c2ccc(-c3ccc(NC(=O)Nc4c(F)cc(F)cc4F)cc3F)c3c2C(=O)NC3)[nH]1` the IC50 was 13.6 nM (MET; enzyme activity, inhibitor).
`O=C(O)C(CCC(c1ccccc1)(c1ccccc1)c1ccccc1)NCc1ccccc1` (racemic) gave an IC50 of greater than 49200 nM (Kinesin-like protein KIF11 (KIF11, Homo sapiens, UniProt P52732); ATPase activity, inhibitor).
For `CNC(=O)c1cc2c(Oc3ccc(NC(=O)C4(C(=O)Nc5ccc(F)cc5)CC4)cc3)ccnc2cc1OC`, the IC50 was 5 nM (Hepatocyte growth factor receptor (MET, Homo sapiens, UniProt P08581, Y1230H); enzyme activity, inhibitor, radiometric).
`COC(=O)[C@H](Cc1c[nH]cn1)NC(=O)CN(CCc1c[nH]c2ccccc12)CC(=O)O` has an IC50 of 1200 nM (IDE; enzyme activity, inhibitor, fluorescence).
For `Cc1cc(Oc2ccc(NC(=O)c3cc(-c4cccs4)no3)cc2)c2nncn2n1`, the IC50 was 880 nM (MET; enzyme activity, inhibitor, mobility shift).
`Cc1ccc(C(=O)Nc2ccc(Oc3cc4cnn(C)c4cc3-c3cn[nH]c3)c(F)c2)c(=O)n1-c1ccc(F)cc1` has an IC50 of 32 nM (Macrophage colony-stimulating factor 1 receptor (CSF1R, Homo sapiens, UniProt P07333); enzyme activity, inhibitor, radiometric).
For `CCC[C@H](NC(=O)C1CN(C)C1)c1ncc(-c2cc3ccccc3nc2OC)[nH]1`, the IC50 was 160 nM (Histone deacetylase 3 (HDAC3, Homo sapiens, UniProt O15379); enzyme activity, inhibitor, fluorescence).
The IC50 of `CC1(C)CC(=O)C=C(NC(=O)Nc2ccc(O)cc2)C1` is reported as 3300 nM (crk3; enzyme activity, inhibitor, radiometric).
For `CC[C@H](C)[C@H](NC(C)=O)C(=O)N[C@@H](CCC(=O)O)C(=O)N[C@H](C(=O)N[C@H](C=O)CC(=O)O)[C@@H](C)O`, the IC50 was 17.3 nM (Caspase-1 (CASP1, Homo sapiens, UniProt P29466); enzyme activity, inhibitor).
For `Sc1nnc(-c2ccccn2)o1`, the IC50 was 11800 nM (P2RX7; calcium signal, antagonist).
For `CC(C)(C)OC(=O)N1CCC(C(=O)N[C@@H](Cc2ccccc2)C(=O)O)(c2ccc(-c3ccccc3)cc2)CC1`, the IC50 was 64400 nM (gag-pol integrase; enzyme activity, inhibitor, TR-FRET).
`COC(=O)[C@H](Cc1c[nH]cn1)NC(=O)CN(CC(=O)O)Cc1ccncc1` has an IC50 of 6300 nM (IDE; enzyme activity, inhibitor, fluorescence).
The IC50 of `CC1(COc2ccc(CC3SC(=O)NC3=O)cc2)CCCCC1` (stereo not shown) is reported as 377000 nM (Peroxisome proliferator-activated receptor alpha (PPARA, Homo sapiens, UniProt Q07869); ligand displacement, TR-FRET).
The IC50 of `COC(=O)CN(CC(=O)N[C@@H](Cc1c[nH]cn1)C(=O)OC)Cc1ccccc1` is reported as greater than 100000 nM (IDE; enzyme activity, inhibitor, fluorescence).
`COc1ccc2c(Oc3ccc4c(C(=O)Nc5ccccc5N)cccc4c3)ccnc2c1` gave an IC50 of greater than 500 nM (MET; enzyme activity, inhibitor).
For `O=C(O)CN(CCCc1ccccc1)CC(=O)N[C@H](CO)Cc1c[nH]cn1`, the IC50 was 1600 nM (IDE; enzyme activity, inhibitor, fluorescence).
`Cc1cc(Oc2ccc(NC(=O)c3sc(-c4ccc(F)cc4)nc3C)cc2)c2nncn2n1` gave an IC50 of 790 nM (MET; enzyme activity, inhibitor, mobility shift).
`O=C(O)CN(CCCc1ccccc1)CC(=O)N[C@@H](Cc1c[nH]cn1)C(=O)NCc1ccccc1` gave an IC50 of 400 nM (IDE; enzyme activity, inhibitor, fluorescence).
For `O=C(O)[C@H](Cc1ccccc1)NC(=O)C1(c2ccc(F)cc2)CCN(S(=O)(=O)c2ccccc2)CC1`, the IC50 was 91300 nM (gag-pol integrase; enzyme activity, inhibitor, TR-FRET).
With `COC(=O)[C@H](CCCNC(=N)N)NC(=O)CN(CC(=O)O)Cc1ccccc1` the IC50 was 36300 nM (IDE; enzyme activity, inhibitor, fluorescence).
`O=C(O)CC1=C/C(=C\c2cccc(-c3ccc(F)cc3)n2)c2ccc(F)cc21` has an IC50 of 670 nM (Prostaglandin G/H synthase 2 (Ptgs2, Mus musculus, UniProt Q05769); enzyme activity, inhibitor).
For `CC(C)(C)OC(=O)[C@H](Cc1c[nH]cn1)NC(=O)CN(CCCc1ccccc1)CC(=O)O`, the IC50 was 400 nM (IDE; enzyme activity, inhibitor, fluorescence).
The IC50 of `Cc1cc(Oc2ccc(NC(=O)c3sc(-c4ccccc4)nc3C)cc2)c2nncn2n1` is reported as 880 nM (MET; enzyme activity, inhibitor, mobility shift).
